Tested on: Fibroblast
Test: Multiplex assay against human fibroblast
Type: toxicity, cell-based
Summary of the method: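 Phenotypes for tubulin, mitochondrial mass and membrane permeability are expressed as per cents of healthy-nucleus cells. Cells were stained live at seeding with Hoechst33342, BioTracker Green Microtubule Cytoskeleton Dye, MitoTracker Red and Annexin V Alexa Fluor 680, then imaged after compound addition on a CQ1 microscope at 37°C and 5% CO2. Machine-learning gating in CellPathfinder separated Hoechst high-intensity objects from normal cells, divided normal cells by nuclear state (healthy, pyknosed, fragmented) and divided pyknosed cells into mitotic or apoptotic.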

[1] = 12 h, 1 µM, compound concentration 1 uM, replicate 1
[2] = 12 h, 1 µM, compound concentration 1 uM, replicate 2
[3] = 12 h, 10 µM, compound concentration 10 uM, replicate 1
[4] = 12 h, 10 µM, compound concentration 10 uM, replicate 2
[5] = 24 h, 1 µM, compound concentration 1 uM, replicate 1
[6] = 24 h, 1 µM, compound concentration 1 uM, replicate 2
[7] = 24 h, 10 µM, compound concentration 10 uM, replicate 1
[8] = 24 h, 10 µM, compound concentration 10 uM, replicate 2
[9] = 48 h, 1 µM, compound concentration 1 uM, replicate 1
[10] = 48 h, 1 µM, compound concentration 1 uM, replicate 2
[11] = 48 h, 10 µM, compound concentration 10 uM, replicate 1
[12] = 48 h, 10 µM, compound concentration 10 uM, replicate 2

COc1cc2nc(N3CCN(C(=O)COc4c(OC)cccc4C(C)C)CC3)nc(N)c2cc1OC.Cl.Cl
Population Apoptotic (%) [1]: 50%
Population Fragmented Nuclei (%) [1]: 17%
Population Healthy Nuclei (%) [1]: 51%
Population Hoechst High Intensity Objects (%) [1]: 4%
Population Membrane Permeable-Phenotype (%) [1]: 3%
Population Mitochondria Different-Phenotype (%) [1]: 6%
Population Mitotic Cells (%) [1]: 50%
Population Normal (%) [1]: 95%
Population Pyknosed Nuclei (%) [1]: 30%
Population Tubulin-Different-Phenotype (%) [1]: 40%
Total Cell Count [1]: 123
Population Apoptotic (%) [2]: 36%
Population Fragmented Nuclei (%) [2]: 39%
Population Healthy Nuclei (%) [2]: 42%
Population Hoechst High Intensity Objects (%) [2]: 9%
Population Membrane Permeable-Phenotype (%) [2]: 5%
Population Mitochondria Different-Phenotype (%) [2]: 7%
Population Mitotic Cells (%) [2]: 63%
Population Normal (%) [2]: 90%
Population Pyknosed Nuclei (%) [2]: 18%
Population Tubulin-Different-Phenotype (%) [2]: 43%
Total Cell Count [2]: 182
Population Apoptotic (%) [3]: 33%
Population Fragmented Nuclei (%) [3]: 13%
Population Healthy Nuclei (%) [3]: 47%
Population Hoechst High Intensity Objects (%) [3]: 20%
Population Membrane Permeable-Phenotype (%) [3]: 0%
Population Mitochondria Different-Phenotype (%) [3]: 15%
Population Mitotic Cells (%) [3]: 66%
Population Normal (%) [3]: 79%
Population Pyknosed Nuclei (%) [3]: 38%
Population Tubulin-Different-Phenotype (%) [3]: 63%
Total Cell Count [3]: 346
Population Apoptotic (%) [4]: 29%
Population Fragmented Nuclei (%) [4]: 22%
Population Healthy Nuclei (%) [4]: 46%
Population Hoechst High Intensity Objects (%) [4]: 10%
Population Membrane Permeable-Phenotype (%) [4]: 4%
Population Mitochondria Different-Phenotype (%) [4]: 8%
Population Mitotic Cells (%) [4]: 70%
Population Normal (%) [4]: 89%
Population Pyknosed Nuclei (%) [4]: 30%
Population Tubulin-Different-Phenotype (%) [4]: 56%
Total Cell Count [4]: 283
Population Apoptotic (%) [5]: 68%
Population Fragmented Nuclei (%) [5]: 23%
Population Healthy Nuclei (%) [5]: 58%
Population Hoechst High Intensity Objects (%) [5]: 3%
Population Membrane Permeable-Phenotype (%) [5]: 1%
Population Mitochondria Different-Phenotype (%) [5]: 9%
Population Mitotic Cells (%) [5]: 31%
Population Normal (%) [5]: 96%
Population Pyknosed Nuclei (%) [5]: 17%
Population Tubulin-Different-Phenotype (%) [5]: 39%
Total Cell Count [5]: 128
Population Apoptotic (%) [6]: 57%
Population Fragmented Nuclei (%) [6]: 40%
Population Healthy Nuclei (%) [6]: 42%
Population Hoechst High Intensity Objects (%) [6]: 11%
Population Membrane Permeable-Phenotype (%) [6]: 5%
Population Mitochondria Different-Phenotype (%) [6]: 11%
Population Mitotic Cells (%) [6]: 42%
Population Normal (%) [6]: 88%
Population Tubulin-Different-Phenotype (%) [6]: 50%
Total Cell Count [6]: 180
Population Apoptotic (%) [7]: 40%
Population Fragmented Nuclei (%) [7]: 13%
Population Healthy Nuclei (%) [7]: 45%
Population Hoechst High Intensity Objects (%) [7]: 39%
Population Membrane Permeable-Phenotype (%) [7]: 0%
Population Mitochondria Different-Phenotype (%) [7]: 17%
Population Mitotic Cells (%) [7]: 60%
Population Normal (%) [7]: 60%
Population Pyknosed Nuclei (%) [7]: 41%
Population Tubulin-Different-Phenotype (%) [7]: 38%
Total Cell Count [7]: 344
Population Apoptotic (%) [8]: 33%
Population Fragmented Nuclei (%) [8]: 25%
Population Healthy Nuclei (%) [8]: 40%
Population Hoechst High Intensity Objects (%) [8]: 23%
Population Membrane Permeable-Phenotype (%) [8]: 4%
Population Mitochondria Different-Phenotype (%) [8]: 5%
Population Mitotic Cells (%) [8]: 66%
Population Normal (%) [8]: 76%
Population Pyknosed Nuclei (%) [8]: 34%
Population Tubulin-Different-Phenotype (%) [8]: 47%
Total Cell Count [8]: 273
Population Apoptotic (%) [9]: 65%
Population Fragmented Nuclei (%) [9]: 31%
Population Healthy Nuclei (%) [9]: 51%
Population Hoechst High Intensity Objects (%) [9]: 4%
Population Membrane Permeable-Phenotype (%) [9]: 0%
Population Mitochondria Different-Phenotype (%) [9]: 11%
Population Mitotic Cells (%) [9]: 35%
Population Normal (%) [9]: 96%
Population Pyknosed Nuclei (%) [9]: 16%
Population Tubulin-Different-Phenotype (%) [9]: 30%
Total Cell Count [9]: 125
Population Apoptotic (%) [10]: 42%
Population Fragmented Nuclei (%) [10]: 45%
Population Healthy Nuclei (%) [10]: 43%
Population Hoechst High Intensity Objects (%) [10]: 10%
Population Membrane Permeable-Phenotype (%) [10]: 8%
Population Mitochondria Different-Phenotype (%) [10]: 10%
Population Mitotic Cells (%) [10]: 57%
Population Normal (%) [10]: 89%
Population Pyknosed Nuclei (%) [10]: 11%
Population Tubulin-Different-Phenotype (%) [10]: 57%
Total Cell Count [10]: 193
Population Apoptotic (%) [11]: 45%
Population Fragmented Nuclei (%) [11]: 12%
Population Healthy Nuclei (%) [11]: 45%
Population Hoechst High Intensity Objects (%) [11]: 52%
Population Membrane Permeable-Phenotype (%) [11]: 2%
Population Mitochondria Different-Phenotype (%) [11]: 10%
Population Mitotic Cells (%) [11]: 54%
Population Normal (%) [11]: 47%
Population Pyknosed Nuclei (%) [11]: 42%
Population Tubulin-Different-Phenotype (%) [11]: 42%
Total Cell Count [11]: 358
Population Apoptotic (%) [12]: 30%
Population Fragmented Nuclei (%) [12]: 33%
Population Healthy Nuclei (%) [12]: 33%
Population Hoechst High Intensity Objects (%) [12]: 31%
Population Membrane Permeable-Phenotype (%) [12]: 9%
Population Mitochondria Different-Phenotype (%) [12]: 0%
Population Mitotic Cells (%) [12]: 69%
Population Normal (%) [12]: 68%
Population Pyknosed Nuclei (%) [12]: 33%
Population Tubulin-Different-Phenotype (%) [12]: 43%
Total Cell Count [12]: 311

Reference: ChEMBL document CHEMBL5058577, “EUbOPEN Chemogenomics Library 2 (Multiplex)” (2022)
